Six compounds from ChEMBL document CHEMBL4000151, “Potent Small Agonists of Protease Activated Receptor 2” (ACS Med Chem Lett, 2016) can be followed below.

The source made the active and inactive calls. The rule behind the calls is not given here. Non-standard residues stand in square brackets, D forms with d. Residues, ends and D or L forms follow the SMILES beside them. ξ: configuration not given here. *: point of attachment. Isoxazole(5-carbonyl) = O=C(c1ccno1)*; ξCha = NC(CC1CCCCC1)C(=O)O; ξChg = NC(C(=O)O)C1CCCCC1; Orn = NCCC[C@H](N)C(=O)O; 2Furoyl = O=C(c1ccco1)*

Data set [1] concerns the target T1, Proteinase-activated receptor 2 (Homo sapiens, UniProt P55085).
T1 sequence (P55085 whole entry): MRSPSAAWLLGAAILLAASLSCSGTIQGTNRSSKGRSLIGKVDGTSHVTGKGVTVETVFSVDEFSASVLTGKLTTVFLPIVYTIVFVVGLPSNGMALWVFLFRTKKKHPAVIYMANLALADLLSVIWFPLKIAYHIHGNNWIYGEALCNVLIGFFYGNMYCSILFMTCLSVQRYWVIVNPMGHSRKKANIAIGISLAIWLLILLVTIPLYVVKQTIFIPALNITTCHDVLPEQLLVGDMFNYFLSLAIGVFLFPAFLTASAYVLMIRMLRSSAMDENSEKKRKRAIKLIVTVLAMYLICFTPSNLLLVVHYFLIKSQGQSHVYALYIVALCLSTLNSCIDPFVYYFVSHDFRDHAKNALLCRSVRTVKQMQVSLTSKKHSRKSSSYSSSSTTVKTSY
Kind of data set: Agonist activity at human PAR2 expressed in CHO cells assessed as induction of intracellular calcium release measured for 300 secs by Fluo-3 AM dye-based fluorescence assay. Type of data set: functional, cell-based. In short, it runs like this:
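CHO cells stably expressing human PAR2 (wild-type or point mutant), or untransfected CHO cells, plated ~5 × 10^4/well overnight at 37 °C. Loaded 1 h at 37 °C with 4 μM Fluo-3 AM in HBSS with 1% FBS, then washed into HBSS with 2.5 mM probenecid and 20 mM HEPES, pH 7.4. Compound added over a concentration range.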
In general terms: A change in cytosolic calcium serves as a functional read-out for many receptors and channels.

In data set [2] the target is Proteinase-activated receptor 2 (Homo sapiens) (UniProt P55085). Kind of data set: Agonist activity at PAR2 in human PC3 cells assessed as induction of intracellular calcium release at 25 uM of first compound treatment followed by 100 uM of second compound treatment by Fluo-3 AM dye based fluorescence assay. It is filed as functional, cell-based.
Data set [3] shares this target. The data set can be described thus: Agonist activity at PAR2 in human MDA-MB-231 cells assessed as induction of chemotaxis at 100 nM incubated for 24 hrs by transwell migration assay. It is filed as cell-based. The gist of the method:
(§1)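 MDA-MB-231 cells lifted non-enzymatically into serum-free L-15 with 0.1% BSA and seeded at 2.5 × 10^5/insert on collagen-coated 5 μm transwell membranes, 3 h at 37 °C. Agonist at 100 nM placed in the bottom chamber for 24 h; SAM11 anti-PAR2 antibody (1 μg/mL) preincubated 30 min where used. Migrated cells stained with crystal violet and counted; chemotactic index = agonist/random migration.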

Data set [4] shares this target. Kind of data set: Agonist activity at PAR2 in human MDA-MB-231 cells assessed as induction of chemotaxis at 100 nM incubated for 24 hrs cells preincubated with PAR2 antibody SAM11 prior to test compound addition by transwell migration assay. It is filed as cell-based. In short, it runs like this:
as §1

The subject of data set [5] is CHO. The data set can be described thus: Induction of intracellular calcium release in PAR2 deficient CHO cells at 100 uM measured for 300 secs by Fluo-3 AM dye-based fluorescence assay. It is filed as functional, cell-based. The settings on record: Cricetulus griseus. The gist of the method:
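CHO cells stably expressing human PAR2 (wild-type or point mutant), or untransfected CHO cells, plated ~5 × 10^4/well overnight at 37 °C. Loaded 1 h at 37 °C with 4 μM Fluo-3 AM in HBSS with 1% FBS, then washed into HBSS with 2.5 mM probenecid and 20 mM HEPES, pH 7.4. Compound added over a concentration range. Ca2+ read 300 s (ex 495/em 520 nm); duplicates; normalized to calcimycin; EC50 from nonlinear regression.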

The subject of data set [6] is Plasma. Kind of data set: Metabolic stability in rat plasma at 1 uM at pH 7.4 after 4 hrs by UPLC-MS analysis. Type of data set: ADME, cell-free. The settings on record: pH 7.4, 4 h. In short, it runs like this:
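Compound from DMSO stock added to a 1:1 mixture of PBS and rat plasma at 37 °C, 1 μM initial. Aliquots taken at 0 to 240 min and quenched in MeCN, then centrifuged. Supernatant analysed by UPLC-MS as % of t = 0 peak area; n = 3.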

In general, EC50 refers to the concentration giving half of the maximal effect. For the compound H-SLIGKV-NH2, the EC50 in data set [1] worked out at 3000 nM. Same read-out and setting: under `CC(C)C[C@H](NC(=O)[C@H](CCCNC(=N)N)NC(=O)CNC(=O)C(NC(=O)C(CC1CCCCC1)NC(=O)c1ccno1)C1CCCCC1)C(N)=O` (stereo not given in full) ({Isoxazole(5-carbonyl)}-[ξCha][ξChg]GRL-NH2) stands 80 nM. Consider `CC[C@H](C)[C@H](NC(=O)C(CC1CCCCC1)NC(=O)c1ccno1)C(=O)NCC(=O)N[C@@H](CCCNC(=N)N)C(=O)N[C@@H](CC(C)C)C(N)=O` (stereo not given in full) ({Isoxazole(5-carbonyl)}-[ξCha]IGRL-NH2), for which, in data set [1], the EC50 was found to be 200 nM. For `CC[C@H](C)[C@H](NC(=O)[C@H](CC(C)C)NC(=O)c1ccco1)C(=O)NCC(=O)N[C@@H](CCCN=C(N)N)C(=O)N[C@@H](CC(C)C)C(=O)N[C@@H](CCCN)C(N)=O` (2Furoyl-LIGRL[Orn]-NH2), the 50% effective concentration (EC50) in data set [1] turned out to be 300 nM. With `CC[C@H](C)[C@H](NC(=O)[C@H](CC(C)C)NC(=O)c1ccco1)C(=O)NCC(=O)N[C@@H](CCCNC(=N)N)C(=O)N[C@@H](CC(C)C)C(=O)N[C@@H](CCCN)C(N)=O` (2Furoyl-LIGRL[Orn]-NH2), the outcome in data set [2], in data set [4] and in data set [5] was inactive. For the same compound, in data set [3], the outcome was Active.

Take `NC(=O)[C@@H](NC(=O)[C@H](CC1CCCCC1)NC(=O)c1ccno1)C1CCCCC1`: the Stability result in data set [6] was “Stable”. Besides, in data set [5], the outcome was inactive.
